ChEMBL document CHEMBL1137254, “Structurally simple, potent, Plasmodium selective farnesyltransferase inhibitors that arrest the growth of malaria parasites” (J Med Chem, 2006)

Tests used:
[1] = molecular target: T1, Protein farnesyltransferase (PFT) (Plasmodium falciparum) (UniProt Q5EI73+Q5EI74); assay: Inhibition of Plasmodium falciparum PFT at 5 nM
[2] = molecular target: T1, Protein farnesyltransferase (PFT) (Plasmodium falciparum); assay: Inhibition of Plasmodium falciparum PFT at 50 nM
[3] = test system: Plasmodium falciparum; assay: Inhibition of Plasmodium falciparum K1 growth as reduced [3H]hypoxanthine incorporation; type: functional; conditions: K1, 72 h, read-out: ED50 (the source's name)
Outline: (§1)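 Inhibitor in DMSO was added to P. falciparum culture (0.5% parasitemia, 0.5% hematocrit) in RPMI-1640 with 20% human A+ plasma. Cultures were held 48 h at 37 °C under 5% CO2/5% O2/90% N2, then pulsed with [8-3H]hypoxanthine (0.3 μCi) for 24 h more. Cells were harvested and counted by β-scintillation. Background from uninfected RBCs was subtracted, with DMSO set as 100%. ED50 was obtained by linear regression.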

[4] = test system: Plasmodium falciparum; assay: Inhibition of Plasmodium falciparum 3D7 growth as reduced [3H]hypoxanthine incorporation; type: functional; conditions: 3D7, 72 h, read-out: ED50 (the source's name)
Outline: as §1

[5] = molecular target: T2, Protein farnesyltransferase (PFT) (Plasmodium falciparum, UniProt Q5EI73+Q5EI74); assay: Inhibition of Plasmodium falciparum PFT; type: protein-complex assay
T2 sequence (Q5EI73 whole entry): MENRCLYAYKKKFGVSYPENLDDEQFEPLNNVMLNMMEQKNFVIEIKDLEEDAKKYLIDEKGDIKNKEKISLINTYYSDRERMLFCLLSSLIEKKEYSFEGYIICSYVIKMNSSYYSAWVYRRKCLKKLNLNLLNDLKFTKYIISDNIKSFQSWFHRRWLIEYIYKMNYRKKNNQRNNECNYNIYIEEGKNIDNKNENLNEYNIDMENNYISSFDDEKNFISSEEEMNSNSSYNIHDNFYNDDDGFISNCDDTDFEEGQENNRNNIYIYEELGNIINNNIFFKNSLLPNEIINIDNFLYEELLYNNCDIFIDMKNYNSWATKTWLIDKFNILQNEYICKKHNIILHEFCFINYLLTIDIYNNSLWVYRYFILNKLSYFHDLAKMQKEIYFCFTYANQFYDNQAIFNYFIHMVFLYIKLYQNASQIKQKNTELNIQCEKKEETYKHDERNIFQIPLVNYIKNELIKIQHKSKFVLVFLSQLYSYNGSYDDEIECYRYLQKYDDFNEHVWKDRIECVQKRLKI
T2 sequence (Q5EI74 whole entry): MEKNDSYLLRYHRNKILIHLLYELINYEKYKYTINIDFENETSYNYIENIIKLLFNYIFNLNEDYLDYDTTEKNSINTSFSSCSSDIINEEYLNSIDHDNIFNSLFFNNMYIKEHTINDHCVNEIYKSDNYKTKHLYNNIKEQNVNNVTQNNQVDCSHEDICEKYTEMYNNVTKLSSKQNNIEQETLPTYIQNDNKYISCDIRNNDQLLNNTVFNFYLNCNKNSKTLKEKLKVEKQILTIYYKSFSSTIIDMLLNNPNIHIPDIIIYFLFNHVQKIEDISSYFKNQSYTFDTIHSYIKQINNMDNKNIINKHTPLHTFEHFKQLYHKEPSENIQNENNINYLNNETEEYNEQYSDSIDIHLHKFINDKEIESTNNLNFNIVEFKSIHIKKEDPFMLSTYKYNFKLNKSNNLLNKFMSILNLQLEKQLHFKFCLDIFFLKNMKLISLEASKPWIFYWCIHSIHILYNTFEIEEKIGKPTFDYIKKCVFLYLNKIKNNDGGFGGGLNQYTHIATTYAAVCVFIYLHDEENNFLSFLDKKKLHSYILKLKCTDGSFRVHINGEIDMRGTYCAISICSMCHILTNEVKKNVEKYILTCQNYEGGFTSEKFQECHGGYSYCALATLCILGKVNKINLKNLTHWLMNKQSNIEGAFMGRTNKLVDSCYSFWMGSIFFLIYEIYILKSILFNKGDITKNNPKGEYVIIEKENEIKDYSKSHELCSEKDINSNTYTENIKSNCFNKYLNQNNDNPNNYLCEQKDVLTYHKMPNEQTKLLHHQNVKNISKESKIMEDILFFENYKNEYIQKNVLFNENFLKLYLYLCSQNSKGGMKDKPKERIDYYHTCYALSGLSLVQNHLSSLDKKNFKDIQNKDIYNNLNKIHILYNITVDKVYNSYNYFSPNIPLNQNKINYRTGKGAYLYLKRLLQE

[6] = molecular target: T1, Protein farnesyltransferase (PFT) (Plasmodium falciparum); assay: Selectivity for inhibition of Plasmodium falciparum PFT over rat PFT; type: protein-complex assay
[7] = AUC in mouse at 50 mg/kg, po; type: ADME, organism-based; design: dose 50 mg/kg, route oral; conditions: plasma
Outline: (§2)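 Oral gavage at 50 mg/kg in 90% saline, 3% ethanol, 7% Tween; inhibitor concentration in plasma followed over 5 h. Values are averages of three animals per species (mice or rats). Reported parameters are AUC, Cmax, Tmax and elimination t1/2.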

[8] = Cmax in mouse at 50 mg/kg, po; type: ADME, organism-based; design: dose 50 mg/kg, route oral; conditions: in vivo
Outline: as §2

[9] = Half life in mouse at 50 mg/kg, po; type: ADME, organism-based; design: dose 50 mg/kg, route oral; conditions: in vivo, read-out: beta t1/2
Outline: as §2

[10] = Tmax in mouse at 50 mg/kg, po; type: ADME, organism-based; design: dose 50 mg/kg, route oral; conditions: in vivo
Outline: as §2

[11] = Apparent permeability in Caco-2 cells; type: ADME, cell-based; conditions: human
[12] = species: Mus musculus; assay: Half life in mouse liver microsome; type: ADME; conditions: microsomes
Outline: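 Pooled female liver microsomes were preincubated at 37 °C for 10 min in phosphate buffer with MgCl2, EDTA, an NADPH regenerating system and glucose-6-phosphate dehydrogenase. Inhibitor was then added in DMSO. Samples were quenched with acetonitrile plus internal standard at set time points and frozen at −20 °C. Parent and metabolites were quantified by LC/MS to give t1/2.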

Compound | inhibition [1] [%] | inhibition [2] [%] | other results
Cn1cncc1CN(CCN(Cc1ccccc1)S(=O)(=O)c1cccc2cccnc12)c1ccc(C#N)cc1 | 14 | 35 | 
Cn1cnc(S(=O)(=O)N(CCN(Cc2cncn2C)c2ccc(C#N)cc2)Cc2cccc(-c3ccccc3)c2)c1 | 56 | 93 | 
Cn1cnc(S(=O)(=O)N(CCN(Cc2cncn2C)c2ccc(C#N)cc2)Cc2cccc(-n3cccc3)c2)c1 | 37 | 74 | EC50 [3]: 4000 nM; EC50 [4]: 2500 nM
Cn1cnc(S(=O)(=O)N(CCN(Cc2cncn2C)c2ccc(C#N)cc2)CC2CCNCC2)c1 | 5 | 5 | 
Cn1cnc(S(=O)(=O)N(CCN(Cc2cncn2C)c2ccc(C#N)cc2)CC2CCN(C(=O)OC(C)(C)C)CC2)c1 | 81 | 96 | 
Cn1cncc1CN(CCN(Cc1ccccc1)S(=O)(=O)c1ccccc1)c1ccc(C#N)cc1 | 18 | 69 | IC50 [5]: 8.9 nM; Selectivity ratio [6]: 1.5
Cn1cnc(S(=O)(=O)N(CCN(Cc2cncn2C)c2ccc(C#N)cc2)Cc2ccccc2)c1 | 86 | 98 | EC50 [3]: 367 nM; AUC [7]: 1.87 µM·h; Cmax [8]: 740 nM; half-life [9]: 95.9 min; Tmax [10]: 30 min
O=S(=O)(c1ccccc1)N(CCN(Cc1c[nH]cn1)c1ccccc1)Cc1ccccc1 |  | 7 | 
CC(C)C(=O)N(CCN(Cc1cncn1C)c1ccc(C#N)cc1)Cc1ccccc1 | 0 | 61 | 
C=C(C)CN(CCN(Cc1cncn1C)c1ccc(C#N)cc1)S(=O)(=O)c1cn(C)cn1 | 6 | 77 | 
Cn1cnc(S(=O)(=O)N(CCN(Cc2cncn2C)c2ccc(C#N)cc2)Cc2cccnc2)c1 | 18 | 74 | 
O=S(=O)(c1cccc2cccnc12)N(CCN(Cc1c[nH]cn1)c1ccccc1)Cc1ccccc1 |  | 0 | 
Cn1cnc(S(=O)(=O)N(CCN(Cc2cncn2C)c2ccc(C#N)cc2)CC2CCN(c3ncccn3)CC2)c1 | 74 | 96 | 
Cc1ccccc1CN(CCN(Cc1cncn1C)c1ccc(-c2ccccc2)cc1)S(=O)(=O)c1cn(C)cn1 | 49 | 85 | EC50 [3]: 2600 nM; IC50 [5]: 8 nM
C=C(Br)CN(CCN(Cc1cncn1C)c1ccc(C#N)cc1)S(=O)(=O)c1cn(C)cn1 | 25 | 80 | 
CN(C)c1cccc2c(S(=O)(=O)N(CCN(Cc3cncn3C)c3ccc(C#N)cc3)Cc3ccccc3)cccc12 | 6 | 29 | IC50 [5]: 55 nM; Selectivity ratio [6]: 3.3
CC(=O)N1CCC(CN(CCN(Cc2cncn2C)c2ccc(C#N)cc2)S(=O)(=O)c2cn(C)cn2)CC1 | 8 | 44 | 
CC(C)C(=O)N1CCC(CN(CCN(Cc2cncn2C)c2ccc(C#N)cc2)S(=O)(=O)c2cn(C)cn2)CC1 | 57 | 92 | 
Cn1cnc(S(=O)(=O)N(CCN(Cc2cncn2C)c2ccc(Br)cc2)Cc2ccccc2)c1 | 70 | 95 | IC50 [5]: 2 nM
Cn1cnc(S(=O)(=O)N(CCN(Cc2cncn2C)c2ccc(C#N)cc2)CC(=O)NC(C)(C)C)c1 | 4 | 6 | IC50 [5]: > 1000 nM
Cn1cnc(S(=O)(=O)N(CCN(Cc2cncn2C)c2ccc(C#N)cc2)CC2CCCCC2)c1 | 63 | 93 | IC50 [5]: 4.5 nM; Selectivity ratio [6]: 1.7; Papp [11]: 1.5 ×10⁻⁶ cm/s

Compound | inhibition [1] [%] | inhibition [2] [%] | other results
Cn1cnc(S(=O)(=O)N(CCN(Cc2cncn2C)c2ccc(C#N)cc2)Cc2ccc(-n3cccc3)cc2)c1 | 39 | 85 | 
Cn1cnc(S(=O)(=O)N(CCN(Cc2cncn2C)c2ccc(C#N)cc2)Cc2ccccn2)c1 | 64 | 93 | IC50 [5]: 2.1 nM
Cn1cnc(S(=O)(=O)N(CCN(Cc2cncn2C)c2ccc(C#N)cc2)Cc2ccncc2)c1 | 22 | 62 | 
Cc1cccc(CN(CCN(Cc2cncn2C)c2ccc(C#N)cc2)S(=O)(=O)c2cn(C)cn2)c1 | 61 | 94 | EC50 [3]: 1000 nM; EC50 [4]: 300 nM
CC(=O)N(CCN(Cc1cncn1C)c1ccc(C#N)cc1)Cc1ccccc1 | 0 | 56 | 
Cn1cnc(S(=O)(=O)N(CCN(Cc2cncn2C)c2ccc(C#N)cc2)CCn2cccc2)c1 | 11 | 56 | 
Cn1cnc(S(=O)(=O)N(CCN(Cc2c[nH]cn2)c2ccc(Br)cc2)Cc2ccccc2)c1 |  | 80 | 
Cn1cnc(S(=O)(=O)N(CCN(Cc2cncn2C)c2ccc(Br)cc2)Cc2ccccn2)c1 |  |  | IC50 [5]: 1.9 nM; Selectivity ratio [6]: 44
Cc1ccc(CN(CCN(Cc2cncn2C)c2ccc(C#N)cc2)S(=O)(=O)c2cn(C)cn2)cc1 | 45 | 54 | 
Cn1cncc1CN(CCN(Cc1ccccc1)S(=O)(=O)c1cccs1)c1ccc(C#N)cc1 | 17 | 74 | 
Cn1cnc(S(=O)(=O)N(CCN(Cc2cncn2C)c2ccc(C#N)cc2)CC2CCOCC2)c1 | 28 | 84 | 
O=S(=O)(c1ccc2ccccc2c1)N(CCN(Cc1c[nH]cn1)c1ccccc1)Cc1ccccc1 |  | 0 | 
Cn1cncc1CN(CCN(Cc1ccccc1)S(=O)(=O)c1ccccn1)c1ccc(C#N)cc1 | 64 | 95 | Tmax [10]: 30 min
CN(C)c1cccc2c(S(=O)(=O)N(CCN(Cc3c[nH]cn3)c3ccccc3)Cc3ccccc3)cccc12 |  | 0 | 
Cn1cnc(S(=O)(=O)N(CCN(Cc2c[nH]cn2)c2ccccc2)Cc2ccccc2)c1 |  | 32 | 
Cn1cnc(S(=O)(=O)N(CCN(Cc2cncn2C)c2ccc(C#N)cc2)Cc2ccc(-c3ccccc3)cc2)c1 | 10 | 19 | IC50 [5]: 240 nM; Selectivity ratio [6]: 3.7; T1/2 [12]: 3 min
C=CCN(CCN(Cc1cncn1C)c1ccc(C#N)cc1)S(=O)(=O)c1cn(C)cn1 | 1 | 42 | 
Cn1cnc(S(=O)(=O)N(CCN(Cc2cncn2C)c2ccc(C#N)cc2)Cc2cccc(C#N)c2)c1 | 45 | 89 | EC50 [3]: 1800 nM; EC50 [4]: 350 nM
Cn1cnc(S(=O)(=O)N(CCN(Cc2cncn2C)c2ccc(C#N)cc2)Cc2ccc(C#N)cc2)c1 | 24 | 48 | IC50 [5]: 95 nM; Selectivity ratio [6]: 3.7
O=S(=O)(c1cccs1)N(CCN(Cc1c[nH]cn1)c1ccccc1)Cc1ccccc1 |  | 5 | 
